Experimental findings from ChEMBL document CHEMBL1140384, “Synthesis and structure-activity relationships of suramin-derived P2Y11 receptor antagonists with nanomolar potency” (J Med Chem, 2005) are described below.

One test addresses T1, P2X purinoceptor 2 (Rattus norvegicus, UniProt P49653).
T1 sequence (P49653 whole entry): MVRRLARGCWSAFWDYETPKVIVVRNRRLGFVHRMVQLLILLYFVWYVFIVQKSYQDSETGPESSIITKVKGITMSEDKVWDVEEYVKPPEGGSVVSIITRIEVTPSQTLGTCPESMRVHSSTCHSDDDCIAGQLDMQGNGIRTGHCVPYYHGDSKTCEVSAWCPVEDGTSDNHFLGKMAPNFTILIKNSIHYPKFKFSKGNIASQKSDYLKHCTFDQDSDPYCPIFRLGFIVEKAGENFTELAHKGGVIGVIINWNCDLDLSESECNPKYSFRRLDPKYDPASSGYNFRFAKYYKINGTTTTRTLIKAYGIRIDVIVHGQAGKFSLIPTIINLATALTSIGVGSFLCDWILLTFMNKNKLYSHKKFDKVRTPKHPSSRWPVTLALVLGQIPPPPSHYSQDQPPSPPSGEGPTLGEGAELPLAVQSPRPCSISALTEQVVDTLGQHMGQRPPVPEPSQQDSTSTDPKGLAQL
The experiment in a line: Inhibitory concentration against rat P2X purinoceptor 2 expressed in Xenopus laevis oocytes. It counts as functional, cell-based, Oocyte. A digest of the protocol: (§1)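 Two-electrode voltage clamp on Xenopus laevis oocytes expressing recombinant rat or human P2X subtypes, recording receptor-mediated currents. IC50 values came from nonlinear least-squares Hill fits to pooled concentration-inhibition data; mean ± SEM from at least three experiments.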

The next test deals with T2, P2X purinoceptor 3 (Rattus norvegicus, UniProt P49654).
T2 sequence (P49654 whole entry): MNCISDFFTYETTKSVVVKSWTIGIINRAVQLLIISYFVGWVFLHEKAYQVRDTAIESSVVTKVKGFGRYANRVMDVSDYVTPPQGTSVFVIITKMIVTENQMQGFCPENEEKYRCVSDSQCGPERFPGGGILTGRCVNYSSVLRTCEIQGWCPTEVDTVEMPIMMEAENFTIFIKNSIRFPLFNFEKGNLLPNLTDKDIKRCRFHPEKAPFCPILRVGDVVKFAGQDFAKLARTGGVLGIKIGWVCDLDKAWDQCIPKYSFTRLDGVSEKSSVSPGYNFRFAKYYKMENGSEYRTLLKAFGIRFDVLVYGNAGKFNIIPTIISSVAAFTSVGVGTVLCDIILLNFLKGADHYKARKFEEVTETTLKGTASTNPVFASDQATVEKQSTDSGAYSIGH
As to the kind of experiment: Inhibitory concentration against rat P2X purinoceptor 3 expressed in Xenopus laevis oocytes. It counts as functional, cell-based, Oocyte. A digest of the protocol:
as §1

For a further test, the target named is T3, P2X purinoceptor 1 (Homo sapiens, UniProt P51575).
T3 sequence (P51575 whole entry): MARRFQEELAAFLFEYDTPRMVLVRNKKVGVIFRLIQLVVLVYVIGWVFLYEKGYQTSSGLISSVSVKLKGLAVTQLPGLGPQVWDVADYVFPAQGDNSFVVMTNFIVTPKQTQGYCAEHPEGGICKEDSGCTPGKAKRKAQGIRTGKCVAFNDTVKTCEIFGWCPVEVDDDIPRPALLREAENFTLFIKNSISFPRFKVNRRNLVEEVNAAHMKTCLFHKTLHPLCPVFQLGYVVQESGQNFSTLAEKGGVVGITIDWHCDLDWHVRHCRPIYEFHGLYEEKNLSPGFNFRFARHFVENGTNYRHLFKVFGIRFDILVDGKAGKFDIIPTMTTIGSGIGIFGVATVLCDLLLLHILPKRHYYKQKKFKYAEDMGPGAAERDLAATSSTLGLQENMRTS
As to the kind of experiment: Inhibitory concentration against human P2X purinoceptor 1 expressed in Xenopus laevis oocytes. The test is classed as functional, cell-based, Oocyte. In outline:
as §1

Test [1] addresses T4, P2Y purinoceptor 11 (Homo sapiens, UniProt Q96G91).
T4 sequence (Q96G91 whole entry): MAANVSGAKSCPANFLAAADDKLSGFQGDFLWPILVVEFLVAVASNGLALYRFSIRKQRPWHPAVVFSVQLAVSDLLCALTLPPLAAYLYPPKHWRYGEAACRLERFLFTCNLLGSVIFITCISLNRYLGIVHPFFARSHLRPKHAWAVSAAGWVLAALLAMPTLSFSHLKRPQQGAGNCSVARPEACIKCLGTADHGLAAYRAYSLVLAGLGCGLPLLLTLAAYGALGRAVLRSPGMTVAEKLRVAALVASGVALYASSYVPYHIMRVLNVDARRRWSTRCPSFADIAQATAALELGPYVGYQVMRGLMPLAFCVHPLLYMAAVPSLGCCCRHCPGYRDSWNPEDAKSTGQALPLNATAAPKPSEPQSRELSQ
The experiment in a line: Inhibitory concentration against P2Y11 receptor expressed in 1321N1 astrocytoma Cells; (n=7). A digest of the protocol: (§2)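 Human P2Y11 stably expressed in 1321N1 astrocytoma cells (G418 selection), loaded with Oregon Green 488 BAPTA-1/AM (3 µM, 60 min, 25 °C) in Krebs-HEPES. Compound preincubated 30 min at 37 °C before injection of 1 µM ATPγS. Ca2+ fluorescence read at ex 485/em 520 nm for 30 s. IC50 from concentration-inhibition curves; independent experiments each run in triplicate.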

Test [2] addresses T4, P2Y purinoceptor 11. The experiment in a line: Inhibitory concentration against P2Y purinoceptor 11 expressed in 1321N1 astrocytoma cells; n=7. It counts as cell-based. A digest of the protocol: as §2
A further test concerns the target P2Y purinoceptor 2 (Homo sapiens, UniProt P41231). The experiment in a line: Percent inhibition of agonist-induced calcium mobilization at P2Y purinoceptor 2 recombinantly expressed in human HEK293 cells at 100 uM dose. The conditions noted are these: in the assay text read “native in” for “recombinantly expressed in”. The test is classed as functional, cell-based. A digest of the protocol:
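Single 100 µM antagonist dose, preincubated 30 min at 37 °C, in a Ca2+ fluorescence assay (Oregon Green 488 BAPTA-1/AM). Agonists: 31.6 nM 2-MeSADP for native P2Y1 and 3.16 µM UTP for native P2Y2, both in HEK293 cells; 1 µM ATPγS for recombinant P2Y11 in 1321N1 cells. Response expressed as % of agonist control; mean ± SEM, n ≥ 3.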
Background: Calcium flux is commonly read through the fluorescence of an indicator in the cells.

For test [3], the target named is T5, P2Y purinoceptor 11 (Homo sapiens) (UniProt Q96G91).
T5 sequence (whole entry): T4 sequence (Q96G91 whole entry)
As to the kind of experiment: Percent inhibition of agonist-induced calcium mobilization at P2Y purinoceptor 11 recombinantly expressed in human 1321N1 astrocytoma cells at 100 uM dose.

Chain of P2Y purinoceptor 2 (P41231 whole entry): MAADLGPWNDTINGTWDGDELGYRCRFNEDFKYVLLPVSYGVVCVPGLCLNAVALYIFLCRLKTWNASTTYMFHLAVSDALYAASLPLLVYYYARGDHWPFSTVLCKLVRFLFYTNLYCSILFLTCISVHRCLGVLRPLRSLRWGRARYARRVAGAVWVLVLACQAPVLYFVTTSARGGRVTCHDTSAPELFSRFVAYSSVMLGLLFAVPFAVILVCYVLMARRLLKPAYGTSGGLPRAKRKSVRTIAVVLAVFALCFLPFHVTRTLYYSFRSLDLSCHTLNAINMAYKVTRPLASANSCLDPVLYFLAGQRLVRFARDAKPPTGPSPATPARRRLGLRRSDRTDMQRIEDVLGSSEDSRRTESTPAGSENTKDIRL

Broadly, the IC50 is the midpoint of a concentration-inhibition curve. As a reminder, the Ki is a dissociation constant, usually derived from enzyme kinetics or from competition with a known ligand. Low values mean a stronger hold on the target, high ones a looser hold on the target. Broadly, the inhibition is the drop in the measured response relative to a control, in per cent. With `O=C(Nc1cccc(C(=O)Nc2cc(C(=O)Nc3ccc(S(=O)(=O)O)c4cc(S(=O)(=O)O)cc(S(=O)(=O)O)c34)ccc2F)c1)Nc1cccc(C(=O)Nc2cc(C(=O)Nc3ccc(S(=O)(=O)O)c4cc(S(=O)(=O)O)cc(S(=O)(=O)O)c34)ccc2F)c1`, the IC50 at P2X purinoceptor 2 is 138 nM; against P2X purinoceptor 3, 776 nM; on P2X purinoceptor 1, 63.1 nM; against P2Y purinoceptor 11 [1] it was 457 nM. Besides, at P2Y purinoceptor 11 [2], affinity was put at a Ki of 44.7 nM. For the same compound, the results for the inhibition (at P2Y purinoceptor 2; in test [3]) were 42.8% and 96.6%, respectively.
